What was measured:
[1] = biological target: Fibroblast growth factor receptor 4 (Homo sapiens) (UniProt P22455); assay: Inhibition of N-terminal GST-tagged human FGFR4 cytoplasmic domain (460 to 802 residues) expressed in baculovirus expression system at 1 uM using FAM-labeled peptide as substrate after 10 mins by mobility shift assay relative to control
How it was run: (§1)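 Caliper mobility-shift kinase assay. Kinase in kinase base buffer was preincubated with compound for 10 min at room temperature. FAM-labelled peptide and ATP at Km were then added, and the reaction ran at 28 °C until quenched with buffer. Screening concentration was 1 µM. Percent inhibition = (max − conversion)/(max − min) × 100, with DMSO as max and a low control as min.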

[2] = biological target: Proto-oncogene tyrosine-protein kinase Src (Homo sapiens) (UniProt P12931); assay: Inhibition of N-terminal GST-tagged full length human SRC cytoplasmic domain (1 to 536 residues) expressed in baculovirus expression system at 1 uM using FAM-labeled peptide as substrate after 10 mins by mobility shift assay relative to control; how it was run: as §1
Sequence of Proto-oncogene tyrosine-protein kinase Src (Homo sapiens) (P12931 2-536 limits assumed): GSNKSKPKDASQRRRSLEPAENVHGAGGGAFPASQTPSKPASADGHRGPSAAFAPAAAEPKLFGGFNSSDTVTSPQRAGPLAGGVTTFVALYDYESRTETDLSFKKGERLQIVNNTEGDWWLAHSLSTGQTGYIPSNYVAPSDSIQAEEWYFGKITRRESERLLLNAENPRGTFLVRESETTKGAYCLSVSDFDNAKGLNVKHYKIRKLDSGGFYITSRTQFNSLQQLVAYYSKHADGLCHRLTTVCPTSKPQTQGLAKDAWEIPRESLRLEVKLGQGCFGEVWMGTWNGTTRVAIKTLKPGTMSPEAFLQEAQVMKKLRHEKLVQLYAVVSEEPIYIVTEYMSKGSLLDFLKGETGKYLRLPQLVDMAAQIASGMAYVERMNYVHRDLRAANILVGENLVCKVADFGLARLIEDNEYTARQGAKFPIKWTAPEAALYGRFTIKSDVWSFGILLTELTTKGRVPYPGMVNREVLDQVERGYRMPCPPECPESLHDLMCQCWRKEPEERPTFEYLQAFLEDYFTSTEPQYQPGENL

[3] = biological target: Tyrosine-protein kinase JAK2 (Homo sapiens) (UniProt O60674); assay: Inhibition of human N-terminal His-tagged JAK2 catalytic domain (826 to 1132 residues) expressed in baculovirus expression system at 1 uM using FAM-labeled peptide as substrate after 10 mins by mobility shift assay relative to control; how it was run: as §1
[4] = biological target: Non-receptor tyrosine-protein kinase TYK2 (Homo sapiens) (UniProt P29597); assay: Inhibition of human N-terminal GST-tagged TYK2 catalytic domain (871 to 1187 residues) expressed in baculovirus expression system at 1 uM using FAM-labeled peptide as substrate after 10 mins by mobility shift assay relative to control; how it was run: as §1
Sequence of Non-receptor tyrosine-protein kinase TYK2 (Homo sapiens) (P29597 whole entry, the tested form may be a part): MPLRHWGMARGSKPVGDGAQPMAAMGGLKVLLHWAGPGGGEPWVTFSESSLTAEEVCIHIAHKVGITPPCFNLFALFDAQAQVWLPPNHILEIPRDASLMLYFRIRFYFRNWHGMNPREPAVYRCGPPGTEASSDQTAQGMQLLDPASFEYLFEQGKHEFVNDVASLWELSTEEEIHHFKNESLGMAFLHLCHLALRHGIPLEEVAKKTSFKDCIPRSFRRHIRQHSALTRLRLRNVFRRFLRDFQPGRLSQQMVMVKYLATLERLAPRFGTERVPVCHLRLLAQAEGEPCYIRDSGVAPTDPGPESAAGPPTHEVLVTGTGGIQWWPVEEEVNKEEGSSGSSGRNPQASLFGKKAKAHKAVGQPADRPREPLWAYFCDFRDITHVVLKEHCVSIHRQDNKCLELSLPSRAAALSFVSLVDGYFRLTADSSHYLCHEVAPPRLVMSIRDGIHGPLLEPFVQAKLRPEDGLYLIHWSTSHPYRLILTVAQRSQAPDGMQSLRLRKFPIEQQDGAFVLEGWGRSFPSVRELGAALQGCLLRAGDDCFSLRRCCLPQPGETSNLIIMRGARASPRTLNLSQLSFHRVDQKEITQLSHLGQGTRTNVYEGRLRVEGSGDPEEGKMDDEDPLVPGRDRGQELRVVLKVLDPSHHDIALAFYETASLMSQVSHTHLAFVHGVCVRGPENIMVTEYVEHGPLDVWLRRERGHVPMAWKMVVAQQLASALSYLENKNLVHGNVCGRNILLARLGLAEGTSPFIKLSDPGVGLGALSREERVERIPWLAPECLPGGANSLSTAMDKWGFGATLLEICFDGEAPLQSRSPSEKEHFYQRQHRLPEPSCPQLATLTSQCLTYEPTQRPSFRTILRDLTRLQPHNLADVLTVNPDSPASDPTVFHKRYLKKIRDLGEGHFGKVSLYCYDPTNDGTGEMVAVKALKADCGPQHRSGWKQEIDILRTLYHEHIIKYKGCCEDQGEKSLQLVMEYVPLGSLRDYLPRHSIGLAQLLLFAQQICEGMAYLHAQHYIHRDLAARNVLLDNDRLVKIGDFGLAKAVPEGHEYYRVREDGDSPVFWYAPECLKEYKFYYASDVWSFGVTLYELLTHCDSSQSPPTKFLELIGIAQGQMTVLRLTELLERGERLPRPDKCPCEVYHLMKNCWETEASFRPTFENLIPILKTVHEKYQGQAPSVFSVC

[5] = biological target: Mast/stem cell growth factor receptor Kit (Homo sapiens) (UniProt P10721); assay: Inhibition of recombinant human N-terminal GST-tagged c-KIT (544 to end residues) expressed in baculovirus infected Sf21 cells at 1 uM using FAM-labeled peptide as substrate after 10 mins by mobility shift assay relative to control; how it was run: as §1
Sequence of Mast/stem cell growth factor receptor Kit (Homo sapiens) (P10721 whole entry, the tested form may be a part): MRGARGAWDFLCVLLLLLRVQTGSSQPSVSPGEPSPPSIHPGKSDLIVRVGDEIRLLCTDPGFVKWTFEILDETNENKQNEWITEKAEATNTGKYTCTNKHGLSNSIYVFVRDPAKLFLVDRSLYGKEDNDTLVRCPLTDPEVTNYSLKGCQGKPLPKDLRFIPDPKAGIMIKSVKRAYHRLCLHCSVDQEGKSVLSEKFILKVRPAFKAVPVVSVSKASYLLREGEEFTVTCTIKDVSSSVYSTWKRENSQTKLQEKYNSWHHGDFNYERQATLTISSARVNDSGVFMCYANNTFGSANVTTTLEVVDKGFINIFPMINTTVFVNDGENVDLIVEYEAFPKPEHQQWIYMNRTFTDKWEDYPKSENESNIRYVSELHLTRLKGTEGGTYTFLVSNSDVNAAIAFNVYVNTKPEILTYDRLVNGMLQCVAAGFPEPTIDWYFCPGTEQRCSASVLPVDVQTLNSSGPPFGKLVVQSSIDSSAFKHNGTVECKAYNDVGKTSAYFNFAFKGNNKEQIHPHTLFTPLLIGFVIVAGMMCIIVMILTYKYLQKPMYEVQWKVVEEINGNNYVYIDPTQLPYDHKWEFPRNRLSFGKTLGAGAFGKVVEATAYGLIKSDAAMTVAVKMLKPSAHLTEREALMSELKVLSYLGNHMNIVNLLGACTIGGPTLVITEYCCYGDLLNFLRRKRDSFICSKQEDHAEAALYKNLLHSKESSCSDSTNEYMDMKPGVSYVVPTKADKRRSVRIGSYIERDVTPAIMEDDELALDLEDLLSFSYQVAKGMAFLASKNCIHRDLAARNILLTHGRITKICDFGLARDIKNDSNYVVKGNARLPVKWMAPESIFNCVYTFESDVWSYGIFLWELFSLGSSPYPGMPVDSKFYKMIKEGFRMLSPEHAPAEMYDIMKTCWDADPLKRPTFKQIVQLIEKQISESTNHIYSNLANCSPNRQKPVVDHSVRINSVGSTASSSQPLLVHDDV

[6] = biological target: Mitogen-activated protein kinase kinase kinase kinase 4 (Homo sapiens) (UniProt O95819); assay: Inhibition of human N-terminal GST-tagged full length MAP4K4 catalytic domain (1 to 328 residues) expressed in baculovirus expression system at 1 uM using FAM-labeled peptide as substrate after 10 mins by mobility shift assay relative to control; how it was run: as §1
Sequence of Mitogen-activated protein kinase kinase kinase kinase 4 (Homo sapiens) (O95819 2-1239 limits assumed): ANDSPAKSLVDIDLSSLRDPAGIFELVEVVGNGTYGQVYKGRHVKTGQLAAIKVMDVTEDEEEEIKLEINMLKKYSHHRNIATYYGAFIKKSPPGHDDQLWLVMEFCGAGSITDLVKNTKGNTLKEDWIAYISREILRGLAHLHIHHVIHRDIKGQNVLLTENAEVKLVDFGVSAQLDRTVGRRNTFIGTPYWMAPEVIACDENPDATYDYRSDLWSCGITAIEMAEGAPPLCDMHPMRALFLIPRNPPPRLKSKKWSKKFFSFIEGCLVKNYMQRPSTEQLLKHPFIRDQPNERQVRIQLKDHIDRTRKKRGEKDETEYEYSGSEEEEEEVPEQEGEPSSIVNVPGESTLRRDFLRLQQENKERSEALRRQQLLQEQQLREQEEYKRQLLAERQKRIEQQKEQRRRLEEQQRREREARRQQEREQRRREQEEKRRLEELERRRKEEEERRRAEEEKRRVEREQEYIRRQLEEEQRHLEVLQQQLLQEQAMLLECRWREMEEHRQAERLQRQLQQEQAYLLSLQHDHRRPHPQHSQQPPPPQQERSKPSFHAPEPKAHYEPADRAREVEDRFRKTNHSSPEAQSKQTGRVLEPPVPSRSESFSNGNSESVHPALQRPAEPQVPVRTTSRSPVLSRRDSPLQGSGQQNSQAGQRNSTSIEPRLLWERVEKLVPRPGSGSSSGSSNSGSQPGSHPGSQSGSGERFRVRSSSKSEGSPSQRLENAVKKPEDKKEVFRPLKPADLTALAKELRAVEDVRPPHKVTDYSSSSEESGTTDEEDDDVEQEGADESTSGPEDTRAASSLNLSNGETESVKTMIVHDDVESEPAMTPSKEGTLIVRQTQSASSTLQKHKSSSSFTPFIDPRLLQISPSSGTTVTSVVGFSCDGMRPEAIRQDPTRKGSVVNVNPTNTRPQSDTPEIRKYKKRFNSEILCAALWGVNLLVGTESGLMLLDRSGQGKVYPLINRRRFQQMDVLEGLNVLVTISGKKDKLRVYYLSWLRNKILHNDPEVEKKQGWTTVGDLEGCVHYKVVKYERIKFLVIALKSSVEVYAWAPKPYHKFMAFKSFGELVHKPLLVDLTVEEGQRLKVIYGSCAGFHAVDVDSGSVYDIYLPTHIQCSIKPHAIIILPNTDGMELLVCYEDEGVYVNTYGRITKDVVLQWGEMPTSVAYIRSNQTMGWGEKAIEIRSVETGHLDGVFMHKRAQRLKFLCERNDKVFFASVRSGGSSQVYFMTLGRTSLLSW

[7] = biological target: T1, Inhibitor of nuclear factor kappa-B kinase subunit beta (Homo sapiens) (UniProt O14920); assay: Inhibition of human N-terminal His-tagged truncated IKKB (1 to 662 residues) expressed in baculovirus expression system at 1 uM using FAM-labeled peptide as substrate after 10 mins by mobility shift assay relative to control; how it was run: as §1
T1 sequence (whole entry): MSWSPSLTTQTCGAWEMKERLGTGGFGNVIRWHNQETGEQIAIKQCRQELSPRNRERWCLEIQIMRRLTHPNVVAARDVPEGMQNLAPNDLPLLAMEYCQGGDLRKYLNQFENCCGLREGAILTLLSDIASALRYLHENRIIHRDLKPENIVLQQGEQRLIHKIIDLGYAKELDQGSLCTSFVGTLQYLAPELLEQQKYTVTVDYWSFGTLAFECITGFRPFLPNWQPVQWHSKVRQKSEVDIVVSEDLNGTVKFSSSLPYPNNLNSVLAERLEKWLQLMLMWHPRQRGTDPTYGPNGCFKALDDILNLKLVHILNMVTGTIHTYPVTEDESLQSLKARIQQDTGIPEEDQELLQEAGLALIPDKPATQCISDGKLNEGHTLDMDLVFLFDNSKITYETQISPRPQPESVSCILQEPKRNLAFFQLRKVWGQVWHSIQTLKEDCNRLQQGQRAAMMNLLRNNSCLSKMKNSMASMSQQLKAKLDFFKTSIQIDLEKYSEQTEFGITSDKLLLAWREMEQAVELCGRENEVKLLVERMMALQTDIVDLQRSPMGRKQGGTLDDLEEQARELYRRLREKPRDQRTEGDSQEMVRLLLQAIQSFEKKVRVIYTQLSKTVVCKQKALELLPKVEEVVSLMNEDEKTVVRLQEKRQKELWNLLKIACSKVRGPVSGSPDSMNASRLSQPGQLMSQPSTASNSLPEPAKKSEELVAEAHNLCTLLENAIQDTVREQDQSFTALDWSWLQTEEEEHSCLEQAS

[8] = biological target: T2, Aurora kinase A (Homo sapiens) (UniProt O14965); assay: Inhibition of human N-terminal GST-tagged AURA (1 to 403 residues) expressed in baculovirus expression system at 1 uM using FAM-labeled peptide as substrate after 10 mins by mobility shift assay relative to control; how it was run: as §1
T2 sequence (whole entry): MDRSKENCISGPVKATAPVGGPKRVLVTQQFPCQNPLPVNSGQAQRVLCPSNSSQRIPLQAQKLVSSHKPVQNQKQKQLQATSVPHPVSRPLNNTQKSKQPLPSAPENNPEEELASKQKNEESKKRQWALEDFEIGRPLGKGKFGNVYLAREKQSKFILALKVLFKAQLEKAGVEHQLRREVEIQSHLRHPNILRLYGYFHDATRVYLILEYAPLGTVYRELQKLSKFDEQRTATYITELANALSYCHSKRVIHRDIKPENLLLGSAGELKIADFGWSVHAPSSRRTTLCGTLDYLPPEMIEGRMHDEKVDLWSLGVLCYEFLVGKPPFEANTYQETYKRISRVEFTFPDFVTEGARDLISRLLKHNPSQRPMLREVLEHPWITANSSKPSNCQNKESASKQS

Sequence of Fibroblast growth factor receptor 4 (Homo sapiens) (P22455 22-802 limits assumed): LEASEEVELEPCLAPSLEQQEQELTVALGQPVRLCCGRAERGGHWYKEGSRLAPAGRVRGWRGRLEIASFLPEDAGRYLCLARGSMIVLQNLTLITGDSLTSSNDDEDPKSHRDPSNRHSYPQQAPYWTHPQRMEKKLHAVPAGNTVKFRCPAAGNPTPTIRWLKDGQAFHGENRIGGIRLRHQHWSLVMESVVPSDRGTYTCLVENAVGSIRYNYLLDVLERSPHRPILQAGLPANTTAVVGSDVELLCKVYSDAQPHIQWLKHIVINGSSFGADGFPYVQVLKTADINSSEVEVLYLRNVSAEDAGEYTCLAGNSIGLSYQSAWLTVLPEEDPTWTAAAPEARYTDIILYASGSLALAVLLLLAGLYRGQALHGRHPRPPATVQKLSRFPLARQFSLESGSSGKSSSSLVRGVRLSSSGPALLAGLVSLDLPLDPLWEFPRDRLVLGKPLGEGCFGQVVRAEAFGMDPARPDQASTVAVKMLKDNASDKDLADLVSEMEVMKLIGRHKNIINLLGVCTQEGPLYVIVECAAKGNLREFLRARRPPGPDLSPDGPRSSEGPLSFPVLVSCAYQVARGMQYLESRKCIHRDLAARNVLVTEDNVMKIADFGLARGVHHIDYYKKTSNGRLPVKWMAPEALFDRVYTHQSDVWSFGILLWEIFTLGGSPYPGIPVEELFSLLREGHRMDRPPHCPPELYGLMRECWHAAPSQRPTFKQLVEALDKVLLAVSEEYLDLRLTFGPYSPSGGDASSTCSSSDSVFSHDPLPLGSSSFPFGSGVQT

Compound	inhibition [1] [%]	inhibition [2] [%]	inhibition [3] [%]	inhibition [4] [%]	inhibition [5] [%]	inhibition [6] [%]	inhibition [7] [%]	inhibition [8] [%]
COc1cccc(Nc2cc(Nc3cc(OC)ccc3OC)ncn2)c1	4.8	33.2	0.7	0	0.4	53.5	-2.1	52.3
COc1cccc(Nc2cc(NC(=O)CCCC(=O)O)ncn2)c1	21.6	16.6	17.7	-4.4	13.3	13.5	13.3	19.8
COc1ccc(Nc2cc(NC(=O)c3ccccc3)ncn2)cc1	1.8	27.7	-4.2	-7.9	26	44.8	3.5	2.6
CCOC(=O)c1ccc(Nc2cc(NC(=O)CCCC(=O)O)ncn2)cc1	-0.6	11.4	4.2	-1.4	5.9	56.3	1.2	17.3
O=C(O)CCCC(=O)Nc1cc(N2CCOCC2)ncn1	4	11.7	0.2	2.5	-4.4	21.6	-3.2	49
O=C(O)CCCC(=O)Nc1cc(Nc2cccc(Cl)c2)ncn1	8.8	83.7	12.7	-0.6	13.3	78.2	1.1	8.7
